The source made the active and inactive calls.

The term Ki denotes the equilibrium dissociation constant of an inhibitor or competing ligand from its target.

Test [1] is described as follows: Displacement of [3H]BTA1 from amyloid beta (1 to 40) peptide by […].
The test system of a further test is Papio anubis. As to the kind of experiment: In vivo binding affinity to amyloid beta (1 to 40) peptide in ovariectomized baboon by SPECT imaging. The test is classed as functional, organism-based. The note with it: tested as the 123I-labelled form. An outline of the steps: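 Nonhuman primate fasted 18-24 h, immobilized with ketamine (10 mg/kg i.m.) plus glycopyrrolate (10 μg/kg i.m.) 2 h before study, intubated, kept on 2.5% isoflurane, vitals checked every 15 min. 123I tracer (3.2 mCi in 8 mL, ethanol/saline) injected. Continuous brain-dedicated SPECT at 159 keV for 1 h. Reconstruction used ramp plus Butterworth filter (cutoff 0.65 cm-1).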

As for `Cc1ccccc1C(=O)Nc1ccc2oc(-c3ccc(N(C)C)cc3)nc2c1`, the Ki in test [1] turned out to be 18.9 nM. This lies in the double-digit nanomolar range.

`COc1cc(C(=O)Nc2ccc3oc(-c4ccc(N(C)C)cc4)nc3c2)cc(OC)c1OC` yielded a Ki in test [1] of 109 nM.

In turn, `CN(C)c1ccc(-c2nc3cc(NC(=O)c4ccc(I)cc4)ccc3o2)cc1` came in with a Ki in test [1] of 9.3 nM. Also, the result in the test with Papio anubis was inactive.

Compound `CN(C)c1ccc(-c2nc3ccc(NC(=O)c4ccccc4)cc3o2)cc1` displayed a Ki in test [1] of 26 nM.

As to `Cc1ccccc1C(=O)Nc1ccc2nc(-c3ccc(N(C)C)cc3)oc2c1`, in test [1], the Ki turned out to be 112 nM.

In turn, `Cc1cccc(C(=O)Nc2ccc3oc(-c4ccc(N(C)C)cc4)nc3c2)c1` displayed a Ki in test [1] of 13.4 nM.

For `CN(C)c1ccc(-c2nc3ccc(NC(=O)c4ccc(I)cc4)cc3o2)cc1`, the Ki in test [1] is 60.1 nM.

`Cc1ccc(C(=O)Nc2ccc3oc(-c4ccc(N(C)C)cc4)nc3c2)cc1` returned a Ki in test [1] of 13.2 nM.

Turning to `CN(C)c1ccc(-c2nc3cc(NC(=O)c4ccc5c(c4)OCO5)ccc3o2)cc1`, the Ki in test [1] was found to be 17.2 nM. The Ki values of the last two compounds are within 1.5-fold of each other.

In test [1], `Cc1ccc(C(=O)Nc2ccc3nc(-c4ccc(N(C)C)cc4)oc3c2)cc1` gave a Ki of 86 nM. This Ki is about 5-fold higher than that of the compound before.

With `CN(C)c1ccc(-c2nc3cc(NC(=O)c4ccccc4)ccc3o2)cc1`, affinity in test [1] was put at a Ki of 12 nM.

On to `COc1cc(C(=O)Nc2ccc3nc(-c4ccc(N(C)C)cc4)oc3c2)cc(OC)c1OC`, for which, in test [1], the Ki worked out at 628 nM.

`CN(C)c1ccc(-c2nc3ccc(NC(=O)c4ccc5c(c4)OCO5)cc3o2)cc1` showed a Ki in test [1] of 19.7 nM.

In the case of `Cc1cccc(C(=O)Nc2ccc3nc(-c4ccc(N(C)C)cc4)oc3c2)c1`, the Ki in test [1] amounted to 31.5 nM.

The values are drawn from ChEMBL document CHEMBL1154546, “Synthesis of 5- and 6-substituted 2-(4-dimethylaminophenyl)-1,3-benzoxazoles and their in vitro and in vivo evaluation as imaging agents for amyloid plaque” (Bioorg Med Chem Lett, 2009).
